Measurements reported in ChEMBL document CHEMBL3864163, “I. Discovery of a novel series of CXCR3 antagonists. Multiparametric optimization of N,N-disubstituted benzylamines” (Bioorg Med Chem Lett, 2016).
pIC50: −log10 of the molar value.

What was measured:
[1] = Metabolic stability in human liver microsomes assessed as parent compound remaining in presence of NADPH by LC-MS/MS method; type: ADME
In short: (§1)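 Compound incubated with liver microsomes (human or mouse) plus NADPH at 37 °C. Loss of parent was followed by LC-MS-MS and reported as percent. Stability bands: low <40%, medium 40–60%, high >60%.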

[2] = Metabolic stability in mouse liver microsomes assessed as parent compound remaining in presence of NADPH by LC-MS/MS method; type: ADME; in short: as §1
[3] = Apparent permeability across human Caco2 cells after 2 hrs by LC-MS method; type: ADME, cell-based; conditions: Caco-2
In short: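 Caco-2 monolayers checked for integrity, then dosed alongside high- and low-permeability controls. Apical and basal samples taken at 2 h. Four transport conditions: A-B at pH 6.5/7.4 (0% or 0.5% BSA apical, 5% BSA basal), and A-B and B-A at pH 7.4/7.4 (0.5% BSA both sides). Compound quantified by LC/MS. Rapid transport defined as Papp >20 nm/s.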

[4] = Absolute oral bioavailability in Balb/c mouse at 10 mg/kg; type: ADME, organism-based; conditions: in vivo
In short: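 Male Balb/c mice dosed once orally at 10 mg/kg and once intravenously at 3 mg/kg. Either 4 animals per route were profiled individually, or sparse sampling used 24 mice with 3 per time point for mean profiles. Absolute oral bioavailability was derived from the two routes.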

[5] = biological target: T1, Muscarinic acetylcholine receptor M2 (Homo sapiens) (UniProt P08172); assay: Displacement of [3H]AF-DX384 from recombinant human muscarinic M2 receptor expressed in CHO cells at 10 uM after 60 mins by scintillation counting method relative to control; type: cell-based
T1 sequence (whole entry): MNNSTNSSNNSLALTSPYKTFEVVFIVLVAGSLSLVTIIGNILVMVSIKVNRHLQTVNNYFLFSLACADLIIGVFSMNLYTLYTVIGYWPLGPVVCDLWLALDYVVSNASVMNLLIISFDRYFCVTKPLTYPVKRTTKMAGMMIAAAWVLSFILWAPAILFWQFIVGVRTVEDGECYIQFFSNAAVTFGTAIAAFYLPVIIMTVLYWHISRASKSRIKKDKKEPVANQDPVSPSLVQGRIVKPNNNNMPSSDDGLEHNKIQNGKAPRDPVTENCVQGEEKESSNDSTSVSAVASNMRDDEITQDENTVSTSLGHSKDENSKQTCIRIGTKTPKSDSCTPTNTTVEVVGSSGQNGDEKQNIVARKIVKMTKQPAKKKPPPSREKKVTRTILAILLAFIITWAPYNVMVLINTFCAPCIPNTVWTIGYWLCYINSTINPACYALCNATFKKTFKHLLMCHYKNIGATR

[6] = biological target: Mu-type opioid receptor (Homo sapiens) (UniProt P35372); assay: Displacement of [3H]DAMGO from recombinant human mu opioid receptor expressed in HEK293 cells at 10 uM after 60 mins by scintillation counting method relative to control; type: cell-based
[7] = biological target: T2, C-X-C chemokine receptor type 3 (Homo sapiens) (UniProt P49682); assay: Displacement of [125I]-CXCL10 from human recombinant CXCR3 transfected in Flp-In-CHO cell membranes at 10 uM after 60 mins by gamma counting method relative to control
T2 sequence (whole entry): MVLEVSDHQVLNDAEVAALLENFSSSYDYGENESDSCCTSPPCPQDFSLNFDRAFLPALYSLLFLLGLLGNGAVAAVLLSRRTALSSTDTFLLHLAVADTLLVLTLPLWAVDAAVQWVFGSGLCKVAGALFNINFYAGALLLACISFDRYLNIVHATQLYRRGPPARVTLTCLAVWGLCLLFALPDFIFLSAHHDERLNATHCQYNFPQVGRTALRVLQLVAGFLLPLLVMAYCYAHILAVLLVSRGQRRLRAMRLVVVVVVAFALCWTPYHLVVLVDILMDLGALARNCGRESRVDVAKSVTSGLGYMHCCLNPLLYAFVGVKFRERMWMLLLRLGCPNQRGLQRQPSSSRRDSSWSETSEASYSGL

[8] = biological target: T3, C-X-C chemokine receptor type 3 (Homo sapiens, UniProt P49682); assay: Displacement of [125I]-CXCL10 from human recombinant CXCR3 transfected in Flp-In-CHO cell membranes after 60 mins by gamma counting method
T3 sequence (P49682 whole entry): T2 sequence (whole entry)

[9] = biological target: T4, Alpha-1A adrenergic receptor (Homo sapiens) (UniProt P35348); assay: Displacement of [3H]prazosin from recombinant human alpha 1A adrenergic receptor expressed in CHO cells at 10 uM after 60 mins by scintillation counting method relative to control; type: cell-based
T4 sequence (whole entry): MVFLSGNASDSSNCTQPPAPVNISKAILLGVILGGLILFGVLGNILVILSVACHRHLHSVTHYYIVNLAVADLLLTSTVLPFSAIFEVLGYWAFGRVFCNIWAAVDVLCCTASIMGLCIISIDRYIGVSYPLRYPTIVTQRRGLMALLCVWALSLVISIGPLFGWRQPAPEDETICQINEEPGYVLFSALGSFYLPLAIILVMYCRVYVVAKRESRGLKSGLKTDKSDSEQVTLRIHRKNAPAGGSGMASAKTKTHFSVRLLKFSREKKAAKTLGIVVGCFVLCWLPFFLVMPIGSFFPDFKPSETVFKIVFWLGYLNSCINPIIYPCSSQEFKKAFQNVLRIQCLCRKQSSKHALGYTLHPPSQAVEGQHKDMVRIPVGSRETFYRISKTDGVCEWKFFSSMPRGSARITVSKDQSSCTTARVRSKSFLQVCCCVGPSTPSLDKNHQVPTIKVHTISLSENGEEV

[10] = Intrinsic clearance in human hepatocytes assessed per 10^6 cells at 5 uM; type: ADME, cell-based, Hepatocyte
[11] = Chemical stability of the compound in 1:1 acetonitrile-water at pH 6.5 after 48 hrs by LC-MS method; type: physicochemical; conditions: buffer, pH 6.5, 48 h
[12] = biological target: T3, C-X-C chemokine receptor type 3; assay: Antagonist activity at human Galphai4qi4-coupled CXCR3A expressed in engineered CHO cells assessed as inhibition of IP-10-induced calcium mobilization by FLIPR assay; type: functional, cell-based
[13] = biological target: T5, Alpha-2A adrenergic receptor (Homo sapiens) (UniProt P08913); assay: Displacement of [3H]RX 821002 from recombinant human alpha 2A adrenergic receptor expressed in CHO cells at 10 uM after 60 mins by scintillation counting method relative to control; type: cell-based
T5 sequence (whole entry): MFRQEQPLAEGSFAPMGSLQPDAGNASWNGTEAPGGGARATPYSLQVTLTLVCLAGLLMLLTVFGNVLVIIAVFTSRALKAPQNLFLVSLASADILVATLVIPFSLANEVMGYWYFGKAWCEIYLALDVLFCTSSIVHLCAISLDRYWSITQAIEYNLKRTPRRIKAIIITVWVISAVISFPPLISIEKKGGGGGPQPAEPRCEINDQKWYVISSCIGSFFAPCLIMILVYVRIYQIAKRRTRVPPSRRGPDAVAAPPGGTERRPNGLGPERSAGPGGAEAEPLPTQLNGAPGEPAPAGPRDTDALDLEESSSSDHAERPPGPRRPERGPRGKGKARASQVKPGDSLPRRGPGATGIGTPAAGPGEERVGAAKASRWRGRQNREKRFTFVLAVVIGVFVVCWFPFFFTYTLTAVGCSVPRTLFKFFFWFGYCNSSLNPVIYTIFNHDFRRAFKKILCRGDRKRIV

[14] = biological target: Histamine H1 receptor (Homo sapiens) (UniProt P35367); assay: Displacement of [3H]pyrilamine from recombinant human histamine H1 receptor expressed in HEK293 cells at 10 uM after 60 mins by scintillation counting method relative to control; type: cell-based
[15] = biological target: T6, Muscarinic acetylcholine receptor M1 (Homo sapiens) (UniProt P11229); assay: Displacement of [3H]pirenzepine from recombinant human muscarinic M1 receptor expressed in CHO cells at 10 uM after 60 mins by scintillation counting method relative to control; type: cell-based
T6 sequence (whole entry): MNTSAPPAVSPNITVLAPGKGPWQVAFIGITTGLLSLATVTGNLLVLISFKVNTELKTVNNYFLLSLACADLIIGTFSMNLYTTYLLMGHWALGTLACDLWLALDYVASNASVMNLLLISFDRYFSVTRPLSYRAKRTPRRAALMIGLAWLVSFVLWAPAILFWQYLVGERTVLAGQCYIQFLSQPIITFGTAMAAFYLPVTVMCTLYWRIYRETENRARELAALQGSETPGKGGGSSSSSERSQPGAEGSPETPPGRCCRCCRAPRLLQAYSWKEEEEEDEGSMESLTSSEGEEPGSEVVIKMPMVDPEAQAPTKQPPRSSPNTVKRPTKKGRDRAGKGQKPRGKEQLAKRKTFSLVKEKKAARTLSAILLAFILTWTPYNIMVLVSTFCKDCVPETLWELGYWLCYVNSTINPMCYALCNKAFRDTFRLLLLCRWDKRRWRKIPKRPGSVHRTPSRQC

Mu-type opioid receptor (Homo sapiens), sequence (P35372 whole entry): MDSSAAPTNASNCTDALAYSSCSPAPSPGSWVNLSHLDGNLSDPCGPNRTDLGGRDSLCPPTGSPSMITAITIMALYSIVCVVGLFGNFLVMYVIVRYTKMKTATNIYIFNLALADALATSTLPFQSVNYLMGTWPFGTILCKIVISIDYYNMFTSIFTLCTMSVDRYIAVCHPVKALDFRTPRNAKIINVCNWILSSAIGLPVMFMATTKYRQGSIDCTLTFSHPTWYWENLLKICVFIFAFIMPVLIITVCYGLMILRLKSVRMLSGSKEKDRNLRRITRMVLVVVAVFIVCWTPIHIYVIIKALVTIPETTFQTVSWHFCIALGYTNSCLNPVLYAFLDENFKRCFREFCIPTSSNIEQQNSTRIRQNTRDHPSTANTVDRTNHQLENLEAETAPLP
Histamine H1 receptor (Homo sapiens), sequence (P35367 whole entry): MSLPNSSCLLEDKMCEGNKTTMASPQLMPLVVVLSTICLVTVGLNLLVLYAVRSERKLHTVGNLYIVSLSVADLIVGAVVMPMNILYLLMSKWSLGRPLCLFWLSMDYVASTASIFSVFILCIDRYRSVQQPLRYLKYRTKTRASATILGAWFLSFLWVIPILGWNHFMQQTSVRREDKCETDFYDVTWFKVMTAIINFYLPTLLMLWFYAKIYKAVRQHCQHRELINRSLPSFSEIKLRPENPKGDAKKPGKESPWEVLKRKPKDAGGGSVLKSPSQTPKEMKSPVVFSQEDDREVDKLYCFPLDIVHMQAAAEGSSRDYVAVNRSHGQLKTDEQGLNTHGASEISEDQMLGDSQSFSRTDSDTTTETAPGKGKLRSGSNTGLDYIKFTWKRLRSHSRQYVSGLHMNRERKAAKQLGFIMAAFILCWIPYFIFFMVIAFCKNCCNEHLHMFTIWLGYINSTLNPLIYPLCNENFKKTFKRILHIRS

Stability [1] [%] | Stability [2] [%] | Papp at 2 h [3] [×10⁻⁶ cm/s] | bioavailability [4] [%] | inhibition [5] [%] | inhibition [6] [%] | inhibition [7] [%] | CLH [10] [mL/h] | Structure (SMILES) | further results
70 | 87 | 2.22 | 4.1 | 99 | 78 | – | – | Cc1cc(CN(C[C@H]2CC[C@H](C(=O)O)CC2)C(C)c2ccc3c(c2)CCO3)ccc1OCCN1C(=O)CCC1=O (stereo partly drawn) | –
66 | 78 | 8.98 | – | 0 | 63 to 64 | – | – | COc1cc(CN(C[C@H]2CC[C@H](C(=O)O)CC2)C2CCc3cc(Cl)ccc32)ccc1OCCN1C(=O)CCC1=O (stereo partly drawn) | pIC50 [8]: 7.62; inhibition [9]: 52%
91 | 91 | 5.28 | 13.3 | – | 74 | – | – | COc1cc(CN(C[C@H]2CC[C@H](C(=O)O)CC2)[C@@H](C)c2ccc(Cl)cc2)ccc1OCCN1C(=O)CCC1=O | –
62 | 76 | 8.01 | 26.7 | – | – | – | 0.159 | COc1cc(CN(C[C@H]2CC[C@H](C(=O)O)CC2)[C@@H](C)c2ccc(Cl)cc2)ccc1OCCn1c(=O)ccn(C)c1=O | –
73 | 73 | 2.93 | – | 72 | 94 | – | – | COc1cc(CN(C[C@H]2CC[C@H](C(=O)O)CC2)C(C)c2ccc3c(c2)CCO3)ccc1OCCN1C(=O)CSC1=O (stereo partly drawn) | –
88 | 93 | 1.16 | – | – | – | – | – | COc1cc(CN(C[C@H]2CC[C@H](C(=O)O)CC2)C(C)c2ccc3c(c2)CCO3)ccc1OCCN1C(=O)COC1=O (stereo partly drawn) | Stability [11]: Unstable
70 | 79 | 7.52 | 24 | – | 43 | – | 0.112 | COc1cc(CN(C[C@H]2CC[C@H](C(=O)O)CC2)[C@H]2CCc3cc(Cl)ccc32)ccc1OCCN1C(=O)CCC1=O | inhibition [9]: 25%
73 | 87 | 19.5 | 93.5 | 97 | – | – | 0.138 | Cc1cc(CN(C[C@H]2CC[C@H](C(=O)O)CC2)[C@@H](C)c2ccc(Cl)cc2)ccc1OCCN1C(=O)CCC1=O | inhibition [9]: 71%
53 | 52 | 5.62 | – | > 65 | > 65 | – | – | COc1cc(CN(C)C(C)c2ccc3c(c2)CCO3)ccc1OCCN1C(=O)CCC1=O (stereo not drawn) | pIC50 [8]: 6.39; inhibition [9]: > 65%; pIC50 [12]: 7.13; inhibition [13]: > 65%; inhibition [14]: > 65%

Further lines, the compound ahead of its results:

Structure (SMILES) | Stability [1] [%] | Stability [2] [%] | Papp at 2 h [3] [×10⁻⁶ cm/s] | bioavailability [4] [%] | inhibition [5] [%] | inhibition [6] [%] | inhibition [7] [%] | CLH [10] [mL/h] | further results
CC(c1ccc2c(c1)CCO2)N(C)Cc1ccc2c(c1)OCCN2CCN1C(=O)CCC1=O (stereo not drawn) | – | – | – | – | – | – | 7 | – | –
COc1ccc(CN(C)C(C)c2ccc3c(c2)CCO3)cc1OCCN1C(=O)CCC1=O (stereo not drawn) | – | – | – | – | – | – | 18 | – | –
COc1cc(CN(C)C(C)c2ccc3c(c2)CCO3)ccc1OCN1C(=O)CCC1=O (stereo not drawn) | – | – | – | – | – | – | 8 | – | –
COc1cc(CN(C)C(C)c2ccc3c(c2)CCO3)ccc1OCCCN1C(=O)CCC1=O (stereo not drawn) | – | – | – | – | – | – | 39 | – | –
CC(c1ccc2c(c1)CCO2)N(C)Cc1ccc2c(c1)OC[C@H](CN1C(=O)CCC1=O)O2 (stereo partly drawn) | – | – | – | – | – | – | 36 | – | –
CCc1cc(CN(C[C@H]2CC[C@H](C(=O)O)CC2)[C@H]2CCc3cc(Cl)ccc32)ccc1OCCN1C(=O)CCC1=O | 94 | 96 | 8.02 | – | 37 | – | – | 0.069 | –
COc1cc(CN(C)C(C)c2ccc3c(c2)CCO3)cc(OCCN2C(=O)CCC2=O)c1 (stereo not drawn) | – | – | – | – | – | – | 4 | – | –
COc1cc(CN(C[C@H]2CC[C@H](C(=O)O)CC2)[C@H]2CCc3c2ccc(Cl)c3F)ccc1OCCN1C(=O)CCC1=O | 73 | 81 | 2.97 | 47 | 16 | – | – | 0.031 | –
COc1cc(CN(C)C(C)c2ccc3c(c2)CCO3)cc(OCCCN2C(=O)CCC2=O)c1 (stereo not drawn) | – | – | – | – | – | – | 15 | – | –
Cc1cc(CN(C[C@H]2CC[C@H](C(=O)O)CC2)[C@@H](C)c2ccc(Cl)cc2)ccc1OCCN1C(=O)CN(C)C1=O | 63 | 100 | 15.7 | 63.3 | – | – | – | 0.234 | pIC50 [8]: 7.00
Cc1cc(CN(C[C@H]2CC[C@H](C(=O)O)CC2)[C@H]2CCc3cc(Cl)ccc32)ccc1OCCN1C(=O)CCC1=O | 78 | 91 | 8.12 | 69 | 92 | 87 | – | 0.09 | inhibition [15]: 82%
